Results: ChEMBL document CHEMBL3421632, “Rational design of triazololipopeptides analogs of kisspeptin inducing a long-lasting increase of gonadotropins” (J Med Chem, 2015)
One block for each compound: values may come before it. Active and inactive are the calls of the source. No cut-off for these calls is given here. *1 amine or outer side, *2 acyl side, *3 side chain or, on linkers, in order; H or OH if unused. Where a SMILES comes first, the peptide text is derived from it. Side-chain parts run from the residue outwards. [ ]: non-standard residue; d: D form. The star is where a group is joined. Glyψ(1,4-Tz)Leu = CC(C)C[C@@H](C(=O)[*:2])n1cc(CN[*:1])nn1; γGlu = O=C(O)[C@H](CCC(=O)[*:2])N[*:1]; Palmitoyl = CCCCCCCCCCCCCCCC(=O)*; azaGly = NNC(=O)O

What was measured:
KiSS-1 receptor [1] = target: T1, KiSS-1 receptor (Homo sapiens, UniProt Q969F8); test: Agonist activity at human wild-type KISS1R expressed in HEK293 cells assessed as induction of intracellular Ca2+ mobilization after 30 mins by Fluo4 NW Ca2+ assay; type: functional, cell-based
T1 sequence (Q969F8 whole entry): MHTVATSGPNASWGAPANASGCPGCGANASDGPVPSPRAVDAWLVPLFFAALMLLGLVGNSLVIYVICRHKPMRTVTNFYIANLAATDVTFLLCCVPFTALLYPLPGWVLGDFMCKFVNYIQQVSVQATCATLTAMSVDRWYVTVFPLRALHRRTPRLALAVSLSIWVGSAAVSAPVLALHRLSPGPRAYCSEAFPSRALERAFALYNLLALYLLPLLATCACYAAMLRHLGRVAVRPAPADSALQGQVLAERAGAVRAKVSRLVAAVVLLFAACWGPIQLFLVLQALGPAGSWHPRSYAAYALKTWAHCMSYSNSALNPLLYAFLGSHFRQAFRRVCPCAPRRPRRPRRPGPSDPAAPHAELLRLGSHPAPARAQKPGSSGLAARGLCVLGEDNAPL
Outline: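 HEK293 stably expressing HA-tagged wild-type human KISS1R, plated 40 000 cells/well 48 h prior. Loaded with Fluo4 NW dye 30 min at 37 °C plus 30 min at rt. Basal read 5× at 7 s intervals, compound added (final 1 pM–1 μM), Ca2+ followed 7 min. Mean basal subtracted, AUC plotted against concentration, sigmoid fit gives EC50. Nontransfected HEK293 served as control.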

Ovis aries [2] = test: Increase in total plasma LH level in anoestrus Ile-de-France ewe at 5 nmol, iv by radioimmunoassay; type: functional, organism-based
Outline: (§1)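 Intact acyclic anoestrous Ile-de-France ewes (3–5 y, 55–70 kg), jugular catheter placed the day before. Single iv bolus of 1–15 nmol/ewe. Basal LH taken every 10 min for 30 min, then every 10 min for 2 h, every 20 min for 4 h, then hourly. Plasma LH by RIA (1051-CY-LH standard, sensitivity 0.1 ng/mL). Peak, duration and AUC derived; mean ± SEM, N = 4–6.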

[3] = Stability in Ile-de-France ewe serum assessed as intact compound level at 50 uM incubated for 6 hrs by HPLC method; type: ADME, cell-free, Ovis aries; details: female, sheep, read-out: Stability
Outline: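 Ile-de-France ewe serum, stored at −20 °C and preheated 30 min at 39 °C. Peptide at 50 μM final, with L-phenylalaninol internal calibrator, incubated at 39 °C. Proteins precipitated with MeCN and spun; supernatant run on RP-HPLC (2–52% MeCN/0.1% TFA over 5 min, UV 214 nm, plus MS). Intact peak given as % of t = 0 area; five independent experiments.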

KiSS-1 receptor [4] = target: T1, KiSS-1 receptor; test: Potency index, ratio of EC50 for KP10 to EC50 for compound for agonist activity at human wild-type KISS1R expressed in HEK293 cells assessed as induction of intracellular Ca2+ mobilization after 30 mins by Fluo4 NW Ca2+ assay; type: functional, cell-based
Outline: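 Ratio of KP10 EC50 to analog EC50, both measured by Fluo4 NW Ca2+ mobilization in HEK293 cells stably expressing HA-tagged human KISS1R. AUC from 7 min of monitoring, concentrations 1 pM–1 μM, sigmoid fit.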

Ovis aries [5] = test: Increase in maximal amplitude of plasma LH level in anoestrus Ile-de-France ewe at 1 to 15 nmol, iv by radioimmunoassay; type: functional, organism-based; outline: as §1
Ovis aries [6] = test: Increase in total plasma LH level in anoestrus Ile-de-France ewe at 1 to 15 nmol, iv by radioimmunoassay; type: functional, organism-based; outline: as §1
Ovis aries [7] = test: Increase in duration of increase of plasma LH level in anoestrus Ile-de-France ewe at 5 nmol, iv by radioimmunoassay; type: functional; outline: as §1
Ovis aries [8] = test: Increase in time duration of increase of plasma LH level in anoestrus Ile-de-France ewe at 1 to 15 nmol, iv by radioimmunoassay; type: functional, organism-based; outline: as §1
[9] = target: Neuropeptide FF receptor 1 (Homo sapiens, UniProt Q9GZQ6); test: Agonist activity at human NPFF1R expressed in CHO cells assessed as effect on forskolin-induced cAMP accumulation after 15 mins by luminescence based assay; type: functional, cell-based
Chain of Neuropeptide FF receptor 1 (Q9GZQ6 whole entry): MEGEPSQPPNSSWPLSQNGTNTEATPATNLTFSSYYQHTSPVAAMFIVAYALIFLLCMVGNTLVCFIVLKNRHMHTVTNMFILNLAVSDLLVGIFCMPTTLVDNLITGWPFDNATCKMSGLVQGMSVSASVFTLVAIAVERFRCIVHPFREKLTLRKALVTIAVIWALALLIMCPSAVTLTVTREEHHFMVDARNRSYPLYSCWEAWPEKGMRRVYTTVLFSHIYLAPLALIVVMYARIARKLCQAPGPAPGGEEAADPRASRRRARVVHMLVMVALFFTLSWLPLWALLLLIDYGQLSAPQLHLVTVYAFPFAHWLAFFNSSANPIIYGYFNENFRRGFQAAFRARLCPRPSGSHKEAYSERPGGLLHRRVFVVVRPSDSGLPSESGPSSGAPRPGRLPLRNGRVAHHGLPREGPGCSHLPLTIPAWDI
Outline: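 CHO cells stably expressing hNPFF1R (Gαi-coupled), transfected with GloSensor; seeded 30 000 cells/well 24 h before, PBS-washed twice, loaded with GloSensor cAMP reagent 2 h. Compound added, luminescence read 15 min, then 300 nM forskolin + 0.25 mM IBMX added and read a further 120 min. Signal AUC plotted against concentration, sigmoid fit for EC50.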

Homo sapiens = species: Homo sapiens; test: Selectivity index, ratio of EC50 for human NPFF1R to EC50 for human wild-type KISS1R
Ovis aries [10] = test: Increase in maximal amplitude of plasma LH level in anoestrus Ile-de-France ewe at 5 nmol, iv by radioimmunoassay (reference value: 0.4 +/- 0.2 ng/ml); type: functional; outline: as §1
[11] = Drug metabolism in Ile-de-France ewe serum assessed as cleavage at C and N-termini of azaGly bond at 50 uM incubated for 6 hrs by LC-MS method; type: ADME, cell-free, Ovis aries; details: sheep

Compound: Ac-YNWNK(Ac)FGLRY-NH2
EC50 (KiSS-1 receptor [1]): 7.2 nM

Compound: CCCCCCCCCCCCCCCC(=O)N[C@@H](CCC(=O)NCCCC[C@H](NC(=O)[C@H](Cc1ccc(O)cc1)NC(C)=O)C(=O)N[C@@H](Cc1c[nH]c2ccccc12)C(=O)N[C@@H](CC(N)=O)C(=O)N[C@@H](CO)C(=O)N[C@@H](Cc1ccccc1)C(=O)NCC(=O)N[C@@H](CC(C)C)C(=O)N[C@@H](CCCNC(=N)N)C(=O)N[C@@H](Cc1ccc(O)cc1)C(N)=O)C(=O)O (Ac-YK([γGlu-Palmitoyl])WNSFGLRY-NH2)
EC50 (KiSS-1 receptor [1]): 2.9 nM

Compound: CCCCCCCCCCCCCCCC(=O)N[C@@H](CCC(=O)NCCCC[C@H](NC(=O)[C@H](CC(N)=O)NC(=O)[C@H](Cc1ccc(O)cc1)NC(C)=O)C(=O)N[C@@H](CC(N)=O)C(=O)N[C@@H](CO)C(=O)N[C@@H](Cc1ccccc1)C(=O)NCc1cn([C@@H](CC(C)C)C(=O)N[C@@H](CCCNC(=N)N)C(=O)N[C@@H](Cc2ccc(O)cc2)C(N)=O)nn1)C(=O)O (Ac-YNK([γGlu-Palmitoyl])NSF[Glyψ(1,4-Tz)Leu]RY-NH2)
EC50 (KiSS-1 receptor [1]): 216 nM

Compound: Ac-YNWK(Ac)SFGLRY-NH2
EC50 (KiSS-1 receptor [1]): 13.9 nM

Compound: CCCCCCCCCCCCCCCC(=O)NCCCC[C@H](NC(=O)[C@H](Cc1ccc(O)cc1)NC(C)=O)C(=O)N[C@@H](Cc1c[nH]c2ccccc12)C(=O)N[C@@H](CC(N)=O)C(=O)N[C@@H](CO)C(=O)N[C@@H](Cc1ccccc1)C(=O)NCC(=O)N[C@@H](CC(C)C)C(=O)N[C@@H](CCCNC(=N)N)C(=O)N[C@@H](Cc1ccc(O)cc1)C(N)=O (Ac-YK(Palmitoyl)WNSFGLRY-NH2)
EC50 (KiSS-1 receptor [1]): 182 nM

Stronger by EC50 (KiSS-1 receptor [1]), values ahead:

EC50 (KiSS-1 receptor [1]): 0.08 nM
Compound: Ac-YNK(Ac)NSFGLRY-NH2

EC50 (KiSS-1 receptor [1]): 0.07 nM
remaining at 6 h, 50 µM [3]: 40.8%
Ratio EC50 (KiSS-1 receptor [4]): 30
EC50 [9]: > 5000 nM
Ratio EC50 (Homo sapiens): > 10000
Compound: CC(=O)N[C@@H](Cc1ccc(O)cc1)C(=O)N[C@@H](CC(N)=O)C(=O)N[C@@H](Cc1c[nH]c2ccccc12)C(=O)N[C@@H](CC(N)=O)C(=O)N[C@@H](CO)C(=O)N[C@@H](Cc1ccccc1)C(=O)NCc1cn([C@@H](CC(C)C)C(=O)N[C@@H](CCCNC(=N)N)C(=O)N[C@@H](Cc2ccc(O)cc2)C(N)=O)nn1 (Ac-YNWNSF[Glyψ(1,4-Tz)Leu]RY-NH2)
Activity (Ovis aries [2]): Active
Activity (Ovis aries [5]): Active
Activity (Ovis aries [6]): Active
fold change (FC) (Ovis aries [7]): >2
Activity (Ovis aries [8]): Active
Activity (Ovis aries [10]): 5.4 ng/mL

EC50 (KiSS-1 receptor [1]): 0.006 nM
remaining at 6 h, 50 µM [3]: 8.4%
Drug metabolism [11]: metabolite_detected
Compound: CC(=O)N[C@@H](Cc1ccc(O)cc1)C(=O)N[C@@H](CC(N)=O)C(=O)N[C@@H](Cc1c[nH]c2ccccc12)C(=O)N[C@@H](CC(N)=O)C(=O)N[C@@H](CO)C(=O)N[C@@H](Cc1ccccc1)C(=O)NNC(=O)N[C@@H](CC(C)C)C(=O)N[C@@H](CCCNC(=N)N)C(=O)N[C@@H](Cc1ccc(O)cc1)C(N)=O (Ac-YNWNSF[azaGly]LRY-NH2)

EC50 (KiSS-1 receptor [1]): 0.9 nM
Compound: Ac-K(Ac)NWNSFGLRY-NH2

EC50 (KiSS-1 receptor [1]): 0.1 nM
Compound: Ac-YK(Ac)WNSFGLRY-NH2
